These results are taken from ChEMBL document CHEMBL4330143, “Maximizing ER-α Degradation Maximizes Activity in a Tamoxifen-Resistant Breast Cancer Model: Identification of GDC-0927” (ACS Med Chem Lett, 2019).

The structures appear in SMILES notation. Calls of active or inactive are those of the source. The calls are words filed in the database; no cut-off is given here.

A short description of data set [1]: Cmax in nude mouse xenografted with tamoxifen-resistant human MCF7 cells at 100 mg/kg, po daily for 28 days measured on day 28 post last dose. The class given is ADME, organism-based. Also on record: dose 100 mg/kg, route oral. To be noted: in vivo. In a few lines: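 Tamoxifen-resistant MCF-7 xenograft mice carrying subcutaneous 0.72 mg estradiol pellets. Plasma pharmacokinetics sampled on day 28 of the study, at take-down.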

Data set [2] can be described thus: Clearance in rat at 10 mg/kg, po daily for 3 days measured on day 3 post last dose. The class given is ADME, organism-based. To be noted: in vivo.
Data set [3] in a line: Oral bioavailability in rat at 10 mg/kg daily for 3 days measured on day 3 post last dose. The settings on record: in vivo. The data set is classed as ADME, organism-based.
Another data set concerns MCF7. The data set is described as follows: Antitumor activity against tamoxifen-resistant human MCF7 cells xenografted in nude mouse at 100 mg/kg, po daily for 28 days. The data set is classed as functional, organism-based. In short, it runs like this:
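Tamoxifen-resistant MCF-7 tumours grown subcutaneously in mice, with estradiol supplied from subcutaneous 0.72 mg estradiol pellets.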

Data set [4] in a line: AUC in rat at 10 mg/kg, po daily for 3 days measured on day 3 post last dose. The settings on record: in vivo. The data set is classed as ADME, organism-based.
The next data set deals with T1, Cytochrome P450 1A2 (Homo sapiens, UniProt P05177).
T1 sequence (P05177 whole entry): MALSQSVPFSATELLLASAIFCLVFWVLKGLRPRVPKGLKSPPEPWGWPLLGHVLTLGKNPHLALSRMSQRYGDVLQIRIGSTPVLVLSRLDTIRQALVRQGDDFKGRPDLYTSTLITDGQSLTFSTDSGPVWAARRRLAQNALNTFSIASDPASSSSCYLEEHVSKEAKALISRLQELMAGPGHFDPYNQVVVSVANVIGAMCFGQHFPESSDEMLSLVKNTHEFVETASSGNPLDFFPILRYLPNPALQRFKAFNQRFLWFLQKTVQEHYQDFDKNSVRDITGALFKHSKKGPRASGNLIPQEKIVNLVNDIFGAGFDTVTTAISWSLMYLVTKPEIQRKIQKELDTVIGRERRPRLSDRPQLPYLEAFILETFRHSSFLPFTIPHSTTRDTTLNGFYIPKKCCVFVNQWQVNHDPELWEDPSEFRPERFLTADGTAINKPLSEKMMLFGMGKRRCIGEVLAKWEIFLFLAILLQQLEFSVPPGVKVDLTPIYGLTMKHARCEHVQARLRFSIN
Description: Competitive inhibition of CYP1A2 (unknown origin). The data set is classed as ADME.

Data set [5] deals with Voltage-gated inwardly rectifying potassium channel KCNH2 (Homo sapiens, UniProt Q12809). Description: Inhibition of human ERG by patch clamp method.
Sequence of Voltage-gated inwardly rectifying potassium channel KCNH2 (Q12809 whole entry): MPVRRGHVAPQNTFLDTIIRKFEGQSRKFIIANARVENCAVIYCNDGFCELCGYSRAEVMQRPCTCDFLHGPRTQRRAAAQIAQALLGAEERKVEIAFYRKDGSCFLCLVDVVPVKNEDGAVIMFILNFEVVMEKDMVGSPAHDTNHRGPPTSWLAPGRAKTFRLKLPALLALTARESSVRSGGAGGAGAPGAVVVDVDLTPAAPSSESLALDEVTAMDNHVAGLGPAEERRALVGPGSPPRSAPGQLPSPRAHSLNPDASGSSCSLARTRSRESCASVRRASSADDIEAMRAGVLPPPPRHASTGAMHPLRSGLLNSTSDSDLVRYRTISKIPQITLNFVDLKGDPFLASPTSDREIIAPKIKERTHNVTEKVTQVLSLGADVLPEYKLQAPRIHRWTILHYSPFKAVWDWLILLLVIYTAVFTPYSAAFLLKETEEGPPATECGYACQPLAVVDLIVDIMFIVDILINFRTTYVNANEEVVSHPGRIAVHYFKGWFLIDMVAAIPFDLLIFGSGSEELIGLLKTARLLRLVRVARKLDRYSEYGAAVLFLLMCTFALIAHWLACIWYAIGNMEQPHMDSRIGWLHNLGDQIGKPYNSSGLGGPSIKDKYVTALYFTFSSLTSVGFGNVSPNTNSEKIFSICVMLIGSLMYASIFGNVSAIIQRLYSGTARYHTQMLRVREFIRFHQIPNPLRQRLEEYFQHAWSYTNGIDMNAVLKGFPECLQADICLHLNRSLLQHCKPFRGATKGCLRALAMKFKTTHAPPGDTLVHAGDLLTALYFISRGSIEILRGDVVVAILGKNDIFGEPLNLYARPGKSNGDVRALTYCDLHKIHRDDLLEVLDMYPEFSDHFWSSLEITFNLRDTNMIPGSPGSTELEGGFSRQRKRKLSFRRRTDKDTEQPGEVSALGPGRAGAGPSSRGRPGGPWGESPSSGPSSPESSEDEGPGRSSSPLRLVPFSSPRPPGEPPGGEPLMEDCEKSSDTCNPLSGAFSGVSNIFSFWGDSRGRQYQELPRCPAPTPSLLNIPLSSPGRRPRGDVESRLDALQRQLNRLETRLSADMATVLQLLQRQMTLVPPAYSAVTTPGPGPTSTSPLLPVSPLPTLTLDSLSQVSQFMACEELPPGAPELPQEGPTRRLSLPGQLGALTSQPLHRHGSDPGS

In data set [1], `CC1=C(c2cccc(O)c2)[C@H](c2ccc(OCCN3CC(CF)C3)cc2)Oc2ccc(O)cc21` yielded a Cmax of 950 ng/mL. In data set [2], this compound showed a CL/F above 60 mL/min/kg. The compound also displayed a bioavailability in data set [3] of 10%. The outcome with MCF7 was Active. Moreover, the AUC at 72 h in data set [4] was found to be 160 ng·h/mL. The IC50 is above 10 µM on Cytochrome P450 1A2 and 4.6 µM in data set [5].

As a reminder, the Cmax is the highest concentration seen after dosing. Broadly, the CL/F is the apparent clearance, not corrected for the fraction that reaches the circulation. By bioavailability is commonly meant the share of a dose that reaches the circulation, judged against a reference dose that is usually intravenous. Low readings indicate little systemic uptake, high ones much systemic uptake. One may read the AUC as concentration integrated over time. A lower AUC goes with less exposure. For orientation: IC50 means the concentration at which inhibition is half-maximal. The low end stands for greater potency in that assay, the high end for weaker potency in that assay.
